According to ChEMBL document CHEMBL1159328, “Cyclotheonamide E4 and E5, new potent tryptase inhibitors from an Ircinia species of sponge” (J Nat Prod, 2002):
*1 amine or outer side, *2 acyl side, *3 side chain or, on linkers, in order; H or OH if unused. Where a SMILES comes first, the peptide text is derived from it. Bridges are numbered along the chain shown (N, C = ends). [ ]: non-standard residue; d: D form. The star is where a group is joined. Arg(ψCOCO) = N=C(N)NCCC[C@H](N[*:1])C(=O)C(=O)[*:2]; X1 = O=C(/C=C/[C@H](Cc1ccc(O)cc1)N[*:1])[*:2]; aIle = CC[C@@H](C)[C@H](N)C(=O)O; Dap = NC[C@H](N)C(=O)O; PhAc = O=C(Cc1ccccc1)*

What was measured:
[1] = Inhibition of human tryptase in human cultured mast cell lysate
Summary of the method: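 Tryptase source: lysate (detergent/hypotonic buffer) of umbilical cord blood-derived human mast cells, ≥12 weeks in culture with SCF and IL-6, 100% pure; 8 × 10³ cell equiv/mL lysate. Preincubated 10 min at 37 °C with varied inhibitor. Substrate: 0.2 mM tosyl-Gly-Pro-Arg-pNA, Tris pH 8.0 buffer; 30 min at 37 °C; A405.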

[2] = Inhibition of mouse tryptase in mouse bone marrow mast cell lysate
Summary of the method: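 Lysate (detergent/hypotonic buffer) of CBA/J mouse femoral bone marrow cells cultured 5 weeks with mouse IL-3 (>99% mast cells), used at 8 × 10⁴ cell equiv/mL as tryptase source. 10 min 37 °C preincubation with varied inhibitor levels. Then 0.2 mM tosyl-Gly-Pro-Arg-pNA in Tris pH 8.0 buffer, 30 min 37 °C; absorbance at 405 nm.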

Prothrombin = Prothrombin (Homo sapiens, UniProt P00734); experiment: Inhibition of human thrombin
Summary of the method: (§1)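 Purified enzyme, preincubated 10 min at 37 °C with a range of inhibitor concentrations. Substrate: 0.2 mM N-p-tosyl-Gly-Pro-Arg p-nitroanilide, in 0.1 M Tris pH 8.0 with 1 mM CaCl2, 1 mM MgCl2, 1 M glycerol and 0.1% Triton X. Then 30 min at 37 °C; absorbance read at 405 nm.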

[3] = Inhibition of bovine trypsin; design: species or system Bos taurus; summary of the method: as §1

| IC50 [1] [nM] | IC50 [2] [nM] | IC50 (Prothrombin) [nM] | IC50 [3] [nM] | SMILES |
| --- | --- | --- | --- | --- |
| 5.1 | 6.5 | 7.4 | 5.9 | CCC(C)CC(=O)N[C@@H](C)C(=O)N[C@H]1CNC(=O)/C=C/[C@H](Cc2ccc(O)cc2)NC(=O)[C@H]([C@H](C)CC)NC(=O)C(=O)[C@H](CCCNC(=N)N)NC(=O)[C@@H]2CCCN2C1=O (some centres not stated) [CYCLOTHEONAMIDE E4] |
| 84.7 | 54.1 | 67.9 | 37.3 | CCC(C)CC(=O)N[C@@H](C)C(=O)N[C@H]1CNC(=O)/C=C/[C@H](Cc2ccc(O)c(O)c2)NC(=O)[C@H]([C@H](C)CC)NC(=O)C(=O)[C@H](CCCNC(=N)N)NC(=O)[C@@H]2CCCN2C1=O (some centres not stated) [CYCLOTHEONAMIDE E5] |
| 6.9 | 17 | 16.1 | 10.6 | CC[C@@H](C)[C@@H]1NC(=O)C(=O)[C@H](CCCNC(=N)N)NC(=O)[C@@H]2CCCN2C(=O)[C@@H](NC(=O)[C@H](C)NC(=O)Cc2ccccc2)CNC(=O)/C=C/[C@H](Cc2ccc(O)cc2)NC1=O [CYCLOTHEONAMIDE E] (PhAc-A[Dap]P[Arg(ψCOCO)][aIle][X1]; lactam 2-C) |
